# According to ChEMBL document CHEMBL1152422, “Cytotoxic triterpenoids from the rhizomes of Astilbe chinensis” (J Nat Prod, 2009):
# Experiments:
# Assay type in all cases: functional, cell-based
# K562 = assay: Cytotoxicity against human K562 cells by rapid colorimetric assay
# Procedure, shortened: (§1)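 A549, SNU-1, K562 and HepG2 cells were grown in RPMI1640 and MEM with 10% FBS at 37 °C in a CO2 incubator before testing against the cell panel.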
# A549 = assay: Cytotoxicity against human A549 cells by rapid colorimetric assay; procedure, shortened: as §1
# SNU1 = assay: Cytotoxicity against human SNU1 cells by rapid colorimetric assay; procedure, shortened: as §1
# HepG2 = assay: Cytotoxicity against human HepG2 cells by rapid colorimetric assay; procedure, shortened: as §1
# HL-60 = assay: Cytotoxicity against human HL60 cells by rapid colorimetric assay
# Procedure, shortened: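 HL-60 human promyelocytic leukaemia cells were maintained in IMDM with 20% FBS at 37 °C in a CO2 incubator before testing against the cell panel.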
SMILES,IC50 (K562) [µM],IC50 (A549) [µM],IC50 (SNU1) [µM],IC50 (HepG2) [µM],IC50 (HL-60) [µM]
C[C@H]1[C@H](C)CC[C@]2(C)CC[C@]3(C(=O)O)C(=CC[C@@H]4[C@@]5(C)CC[C@H](O)C(C)(C)[C@@H]5CC[C@]43C)[C@H]12,> 10,> 10,> 10,> 10,8.2
CC(=O)O[C@@H]1CC[C@]2(C)[C@H]3CC=C4[C@@H]5[C@@H](C)[C@H](C)CC[C@]5(C)CC[C@@]4(C(=O)O)[C@]3(C)CC[C@H]2C1(C)C,> 10,> 10,> 10,> 10,3.9
C=C1[C@@H]2[C@H](O)C[C@]3(C)[C@H](CC=C4[C@@H]5CC(C)(C)CC[C@]5(C)CC[C@]43C(=O)O)[C@@]2(C)CC[C@@H]1O,> 10,> 10,> 10,> 10,> 10
CC1(C)CC[C@]2(C)CC[C@]3(C(=O)O)C(=CC[C@@H]4[C@@]5(C)CC[C@H](O)[C@](C)(CO)[C@@H]5CC[C@]43C)[C@@H]2C1,> 10,> 10,> 10,> 10,> 10
CC1(C)CC[C@]2(C)CC[C@]3(C(=O)O)C(=CC[C@@H]4[C@@]5(C)CC[C@@H](O)C(C)(C)C5=CC[C@]43C)[C@@H]2C1,> 10,> 10,> 10,> 10,> 10
CC(=O)O[C@@H]1CC[C@]2(C)[C@H]3CC=C4[C@@H]5CC(C)(C)CC[C@]5(C)CC[C@@]4(C(=O)O)[C@]3(C)CC[C@H]2C1(C)C,> 10,> 10,> 10,> 10,9.3
CC1(C)CC[C@]2(C)CC[C@]3(C(=O)O)C(=CC[C@@H]4[C@@]5(C)CC[C@H](O)C(C)(C)[C@@H]5CC[C@]43C)[C@@H]2C1,> 10,> 10,9.3,> 10,8.9
CC(=O)O[C@H]1CC[C@]2(C)[C@H]3CC=C4[C@@H]5[C@@H](C)[C@H](C)CC[C@]5(C)CC[C@@]4(C(=O)O)[C@]3(C)C[C@@H](O)[C@H]2C1(C)C,> 10,> 10,> 10,> 10,9.6
CC(=O)O[C@H]1CC[C@]2(C)[C@H]3CC=C4[C@@H]5CC(C)(C)CC[C@]5(C)CC[C@@]4(C(=O)O)[C@]3(C)C[C@@H](O)[C@H]2C1(C)C,> 10,> 10,> 10,> 10,5.1
CC1(C)CC[C@]2(C)CC[C@]3(C(=O)O)C(=CC[C@@H]4[C@@]5(C)CC[C@H](O)[C@@](C)(CO)[C@@H]5[C@H](O)C[C@]43C)[C@@H]2C1,> 10,> 10,> 10,> 10,3.5
CC(=O)O[C@H]1CC[C@]2(C)[C@H]3CC=C4[C@@H]5[C@@H](C)[C@H](C)CC[C@]5(C)CC[C@@]4(C(=O)O)[C@]3(C)CC[C@H]2C1(C)C,> 10,> 10,> 10,> 10,9.4
C[C@H]1[C@H](C)CC[C@]2(C)CC[C@]3(C(=O)O)C(=CC[C@@H]4[C@@]5(C)CC[C@H](O)[C@](C)(CO)[C@@H]5[C@H](O)C[C@]43C)[C@H]12,> 10,> 10,> 10,> 10,> 10
CC[C@@]1(O)C(=O)OCc2c1cc1n(c2=O)Cc2cc3ccccc3nc2-1 [CAMPTOTHECIN],–,–,–,–,0.8
COc1cccc2c1C(=O)c1c(O)c3c(c(O)c1C2=O)C[C@@](O)(C(=O)CO)C[C@@H]3O[C@H]1C[C@H](N)[C@H](O)[C@H](C)O1 [DOXORUBICIN],2.5,2.2,4,–,–
